Our source for the IC50, inhibition and Activity values is ChEMBL document CHEMBL3875220, “Development of new inhibitors for N-acylethanolamine-hydrolyzing acid amidase as promising tool against bladder cancer” (Bioorg Med Chem, 2017).

In test [1] the target is T1, N-acylethanolamine-hydrolyzing acid amidase (Homo sapiens, UniProt Q02083).
T1 sequence (Q02083 whole entry): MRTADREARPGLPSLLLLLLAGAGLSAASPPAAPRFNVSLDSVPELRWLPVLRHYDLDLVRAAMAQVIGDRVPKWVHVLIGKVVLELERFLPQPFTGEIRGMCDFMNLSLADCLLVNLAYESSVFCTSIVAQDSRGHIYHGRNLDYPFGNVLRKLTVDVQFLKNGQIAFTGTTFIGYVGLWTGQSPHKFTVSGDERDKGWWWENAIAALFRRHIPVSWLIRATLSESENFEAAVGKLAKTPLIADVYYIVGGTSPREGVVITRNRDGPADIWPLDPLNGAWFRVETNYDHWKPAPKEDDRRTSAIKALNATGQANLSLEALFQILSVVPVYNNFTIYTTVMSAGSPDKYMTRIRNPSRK
In words: (§1) Inhibition of recombinant human NAAA using PAMCA as substrate preincubated for 30 mins followed by substrate addition measured every 3 mins for 2.5 hrs by fluorescence HTS method. A digest of the protocol:
(§2)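 Human recombinant NAAA (25 ng, purity >95%) was used in 100 mM sodium acetate buffer and preincubated with inhibitor in DMSO for 30 min at room temperature. PAMCA was then added to a final 10 µM. Released 7-amino-4-methylcoumarin fluorescence was read at 460 nm every 3 min. […] Linearity was checked at 5–100 µM over 5 h.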

Test [2] addresses T2, N-acylethanolamine-hydrolyzing acid amidase (Homo sapiens) (UniProt Q02083).
T2 sequence (whole entry): T1 sequence (Q02083 whole entry)
In words: Inhibition of recombinant human NAAA at 5 to 100 uM using PAMCA as substrate preincubated for 30 mins followed by substrate addition measured every 3 mins for 5 hrs by fluorescence HTS method. The essentials: as §2

Test [3] can be described thus: Antiproliferative activity against human 5637 cells after 72 hrs by MTT assay. As to conditions: Homo sapiens, 5637, 72 h. Type of test: functional, cell-based. The essentials:
(§3)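 Human bladder cancer cells were kept in RPMI 1640 with 10% FBS and penicillin/streptomycin at 37 °C, 5% CO₂. They were seeded at 5 × 10³ cells/well and exposed to serial log dilutions from 100 to 0.1 µM for 72 h, with DMSO for controls. Read-out was MTT, with formazan dissolved in DMSO and read at 570 nm. IC50 was the concentration inhibiting 50% relative to untreated controls. Three or more experiments in triplicate; mean ± SD.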
(In general: Formazan colour is commonly taken as a measure of viable cells.)

Test [4] has as its target T2, N-acylethanolamine-hydrolyzing acid amidase (Homo sapiens). The experiment in a line: Competitive inhibition of recombinant human NAAA at 100 uM in presence of varying levels of PAMCA as substrate preincubated for 30 mins followed by substrate addition measured every 3 mins for 2.5 hrs by Lineweaver-Burk plot analysis. A digest of the protocol:
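Human recombinant NAAA was used with PAMCA as substrate at varying concentrations, using the fluorescence assay in acetate buffer. Vmax and KM were derived from Michaelis–Menten fits, and inhibition mode was assigned from Lineweaver–Burk plots of 1/V against 1/[PAMCA].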

For test [5] the target is unchanged. The description is as §1. The essentials: as §2
Test [6] in a line: Antiproliferative activity against human RT4 cells after 72 hrs by MTT assay. Type of test: functional, cell-based. As to conditions: RT-4, 72 h. A digest of the protocol:
as §3

Test [7] can be described thus: Antiproliferative activity against human RT112 cells after 72 hrs by MTT assay. Type of test: functional, cell-based. As to conditions: RT-112, 72 h. The essentials: as §3
The next test relates to HT-1376. The experiment in a line: Antiproliferative activity against human HT-1376 cells after 72 hrs by MTT assay. Type of test: functional, cell-based. As to conditions: HT-1376, 72 h. A digest of the protocol: as §3
Test [8] can be described thus: (§4) Anti-migratory activity against human RT112 cells at 40 nM after 24 hrs by wound healing assay relative to control. Type of test: functional, RT-112. The essentials:
(§5)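 RT112 cells seeded at 5 × 10⁵ cells/well to give a sub-confluent monolayer, then scratched (~1 mm wide). Debris was removed and medium replaced with medium containing inhibitor at 40 nM, with DMSO only for controls. Phase-contrast images were taken at 0 and 24 h. Wound closure was calculated as the initial wound area minus the cell-free area remaining at 24 h. Three or more experiments in triplicate; mean ± SD; Student's t-test.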

Test [9] has as its target T2, N-acylethanolamine-hydrolyzing acid amidase (Homo sapiens). In words: Inhibition of NAAA in human RT112 cells assessed as increase in N-palmitoylethanolamide level at 40 uM after 24 hrs by HPLC-MS/MS analysis. Type of test: cell-based. As to conditions: RT-112. A digest of the protocol: (§6)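 RT112 cells were treated with 40 µM inhibitor for 24 h. Cells and supernatant were pooled (1 ml) and spiked with d4-SEA and d4-LNEA internal standards. Protein was precipitated with cold acetone, and the supernatant was purified by SPE and stored at −80 °C. NAEs were quantified by LC-TripleTOF MS and reported in ng/ml as mean ± SD.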

Test [10] shares this target. In words: Inhibition of NAAA in human RT112 cells assessed as increase in N-stearoylethanolamide level at 40 uM after 24 hrs by HPLC-MS/MS analysis. Type of test: cell-based. Particulars: RT-112. A digest of the protocol: as §6
Test [11] shares this target. The experiment in a line: Inhibition of NAAA in human RT112 cells assessed as increase in N-oleoylethanolamide level at 40 uM after 24 hrs by HPLC-MS/MS analysis. Type of test: cell-based. As to conditions: RT-112. A digest of the protocol: as §6
The target is the same in test [12]. In words: Reversible inhibition of recombinant human NAAA at 50 to 100 uM preincubated for 20 mins followed by 20-fold dilution and PAMCA substrate addition by fluorescence HTS method. The essentials:
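Reversibility test: human recombinant NAAA was incubated with inhibitor at 50 or 100 µM final for 20 min. The mixture was diluted twenty-fold and fresh inhibitor added (2.5–50 µM for the 50 µM series, 5–100 for the 100 µM series). The reaction was started with PAMCA and fluorescence was read. Activity was compared between the paired conditions.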

For another test, the system named is RT-112. Described as §4. Type of test: functional. The essentials:
as §5

pIC50: −log10 of the molar value. Active and inactive are the calls of the source. The rule behind the calls is not given here.

The term pIC50 denotes −log10 of the IC50, conventionally taken in molar units. As to `CCCCCCCCCCCCCCCCNC(=O)c1ccccc1`, the pIC50 in test [1] and in test [3] was 4.35 in each case. Besides, the inhibition entry in test [2] was “Active”.

Regarding `CCCCCCCCCCCCCCCCNC(=O)c1ccccc1O`, the inhibition entry in [4], in [9], in test [10] and in test [11] was “Active” each time. The inhibition result in test [5] is “Dose-dependent effect”. The pIC50 is 4.96 in test [1]; 4.20 in test [6]; 5.24 in [7]; 4.95 in test [3]; 4.99 with HT-1376. Besides, the Activity in test [8] was 50%.

For the molecule `CCCCCCCCCCCCCCCCNC(=O)[C@H](O)c1ccccc1`, the inhibition result in [4] and in test [12] was “Active” throughout. Further, the inhibition result in test [5] was “Dose-dependent effect”. The pIC50 is 4.70 in test [1], 5.46 in [6], 4.55 in test [7] and 4.60 in [3].

Regarding `CCCCCCCCCCCCCCCCNC(=O)c1ccncc1`, in test [5], the inhibition result was “Dose-dependent effect”. Moreover, the pIC50 in test [1] is 4.01; in [6] it was 4.38; in test [7], 4.12; in test [3] it was 4.29.

In the case of `CCCCCCCCCCCCCCCNC(=O)c1ccc2ccccc2c1`, the pIC50 in [1] is < 4.00.

Turning to `CCCCCCCCCCCCCCCCNC(=O)c1cc(O)ccc1O`, the inhibition entry in test [4], in [9], in [10] and in test [11] was “Active” each time. Besides, the inhibition result in test [5] is “Dose-dependent effect”. For the same molecule, the pIC50 in [1] was 4.42; in test [7] it was 5.15; in [3] it was 5.14; with HT-1376, 5.02. In addition, the Activity in test [8] was 80%.

Consider `CCCCCCCCCCCCCCCNC(=O)CCO`, for which the inhibition entry in [4], in [2], in test [12], in test [9], in test [10] and in test [11] was “Active” throughout. Moreover, the pIC50 is 4.47 in test [1], 4.23 in test [7] and 4.40 in test [3]. Besides, in the test with RT-112, the outcome was Active.

Take `CCCCCCCCCCCCCCCCNC(=O)[C@@H](O)c1ccccc1`: the inhibition entry in test [5] is “Dose-dependent effect”. The pIC50 in test [1] is 4.11; in test [6], < 4.00; in test [7] it was 4.60; in test [3] it was 4.73.
